The record followed here is ChEMBL document CHEMBL1781898, “Orally active achiral N-hydroxyformamide inhibitors of ADAM-TS4 (aggrecanase-1) and ADAM-TS5 (aggrecanase-2) for the treatment of osteoarthritis” (Bioorg Med Chem Lett, 2011).

Each structure is given as a SMILES string. pIC50: −log10 of the molar value. Converted amounts (≈) assume the structure as drawn. The source made the active and inactive calls.

Data set [1] concerns the target T1, A disintegrin and metalloproteinase with thrombospondin motifs 4 (Homo sapiens, UniProt O75173).
T1 sequence (O75173 whole entry): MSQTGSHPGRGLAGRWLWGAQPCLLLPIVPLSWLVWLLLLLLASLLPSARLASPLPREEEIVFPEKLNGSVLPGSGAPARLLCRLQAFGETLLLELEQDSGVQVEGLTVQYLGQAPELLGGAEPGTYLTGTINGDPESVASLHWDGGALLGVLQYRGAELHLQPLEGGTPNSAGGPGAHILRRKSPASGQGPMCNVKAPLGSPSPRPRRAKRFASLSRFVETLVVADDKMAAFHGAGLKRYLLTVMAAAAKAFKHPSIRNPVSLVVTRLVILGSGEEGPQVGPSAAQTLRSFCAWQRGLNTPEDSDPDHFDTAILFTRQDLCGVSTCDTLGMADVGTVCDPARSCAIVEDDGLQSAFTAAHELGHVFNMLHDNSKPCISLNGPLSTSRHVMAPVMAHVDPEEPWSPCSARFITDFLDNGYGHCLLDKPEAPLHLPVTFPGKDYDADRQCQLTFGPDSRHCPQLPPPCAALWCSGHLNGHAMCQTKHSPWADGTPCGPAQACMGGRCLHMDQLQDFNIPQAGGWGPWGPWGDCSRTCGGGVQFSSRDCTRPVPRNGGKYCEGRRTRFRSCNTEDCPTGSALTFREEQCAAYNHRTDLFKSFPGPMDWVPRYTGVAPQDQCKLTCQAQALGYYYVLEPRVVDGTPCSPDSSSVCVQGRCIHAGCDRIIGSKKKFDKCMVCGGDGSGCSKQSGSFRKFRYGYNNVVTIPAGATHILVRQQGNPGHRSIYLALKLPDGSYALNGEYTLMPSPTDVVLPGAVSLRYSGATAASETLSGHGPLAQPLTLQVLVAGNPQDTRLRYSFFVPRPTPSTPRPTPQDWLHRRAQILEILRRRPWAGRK
The data set can be described thus: Inhibition of ADAMTS-4 assessed as substrate cleavage after 16 hrs by fluorescence assay. Summed up: (§1)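 Enzyme inhibition IC50s derived from at least six measurements, standard errors normally <5% within an assay; a standard compound run to keep assay-to-assay variability within twofold.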

Another data set addresses Cytochrome P450 3A4 (Homo sapiens, UniProt P08684). The experiment in a line: Inhibition of CYP3A4. It counts as ADME. Summed up:
(§2)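 Inhibition of cytochrome P450 isoforms 1A2, 2C9, 2C19, 2D6 and 3A4, reported as pIC50.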

In a further data set the target is Collagenase 3 (Homo sapiens, UniProt P45452). The experiment in a line: Inhibition of recombinant human MMP-13 assessed as substrate cleavage at 15 uM after 20 hrs by fluorescence assay.
The target of data set [2] is T2, A disintegrin and metalloproteinase with thrombospondin motifs 5 (Homo sapiens, UniProt Q9UNA0).
T2 sequence (Q9UNA0 whole entry): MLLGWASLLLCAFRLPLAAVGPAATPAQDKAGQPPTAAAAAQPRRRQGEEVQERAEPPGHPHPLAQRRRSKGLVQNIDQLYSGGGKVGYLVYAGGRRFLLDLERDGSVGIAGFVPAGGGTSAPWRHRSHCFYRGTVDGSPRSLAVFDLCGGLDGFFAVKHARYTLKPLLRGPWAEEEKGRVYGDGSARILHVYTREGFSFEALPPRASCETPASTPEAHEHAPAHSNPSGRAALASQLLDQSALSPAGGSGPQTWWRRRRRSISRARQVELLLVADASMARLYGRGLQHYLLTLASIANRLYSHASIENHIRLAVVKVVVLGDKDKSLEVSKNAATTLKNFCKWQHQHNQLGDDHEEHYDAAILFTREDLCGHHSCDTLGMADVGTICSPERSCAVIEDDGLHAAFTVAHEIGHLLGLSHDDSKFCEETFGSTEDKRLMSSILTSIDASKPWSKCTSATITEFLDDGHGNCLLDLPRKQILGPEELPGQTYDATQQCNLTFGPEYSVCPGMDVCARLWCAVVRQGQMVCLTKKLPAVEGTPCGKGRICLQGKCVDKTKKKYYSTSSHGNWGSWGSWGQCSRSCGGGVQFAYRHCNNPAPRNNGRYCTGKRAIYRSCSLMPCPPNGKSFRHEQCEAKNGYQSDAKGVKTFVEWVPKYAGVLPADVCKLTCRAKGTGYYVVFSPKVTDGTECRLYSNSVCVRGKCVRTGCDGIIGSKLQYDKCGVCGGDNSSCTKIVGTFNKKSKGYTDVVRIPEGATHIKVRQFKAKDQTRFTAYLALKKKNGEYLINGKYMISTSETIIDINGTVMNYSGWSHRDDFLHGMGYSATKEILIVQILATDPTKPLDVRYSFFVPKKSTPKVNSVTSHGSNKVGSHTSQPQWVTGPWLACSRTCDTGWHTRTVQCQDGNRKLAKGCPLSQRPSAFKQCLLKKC
The data set can be described thus: Inhibition of ADAMTS-5 assessed as substrate cleavage after 16 hrs by fluorescence assay. Summed up:
as §1

A short description of data set [3]: Intrinsic clearance in human liver microsomes. It counts as ADME, Microsome. The method in brief: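 Human liver microsome metabolism; intrinsic clearance expressed as μL/min/mg, reported as mean of eight separate experiments.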
Data set [4] is described as follows: Lipophilicity, log D of the compound. Format: physicochemical. The conditions noted are these: octanol/water.
Data set [5] can be described thus: Thermodynamic solubility of the compound in phosphate buffer at pH 7.4 after 24 hrs. Format: physicochemical. The conditions noted are these: read-out: Therm_solubility.
Data set [6] is described as follows: Free drug level in human. The conditions noted are these: in vivo. It counts as ADME, organism-based.
A short description of data set [7]: Free drug level in rat. Format: ADME, organism-based. The conditions noted are these: in vivo.
Data set [8] is described as follows: Free drug level in dog. Format: ADME, organism-based, Canis lupus familiaris. The conditions noted are these: in vivo.
Data set [9] can be described thus: Intrinsic clearance in human hepatocytes measured per million cells. It counts as ADME, cell-based, Liver, Hepatocyte. Summed up: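 Human hepatocyte metabolism; intrinsic clearance expressed as μL/min/10⁶ cells, reported as mean of six separate experiments.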
Data set [10] can be described thus: Apparent permeability across apical to basolateral side in human Caco2 cells at 10 uM. The conditions noted are these: Caco-2. Format: ADME, cell-based.
A short description of data set [11]: Apparent permeability across basolateral to apical side in human Caco2 cells at 10 uM. Format: ADME, cell-based. Conditions: Caco-2. A general note: Passage across Caco-2 layers is used to estimate intestinal permeability.
The nature of data set [12]: Clearance in mouse. Format: ADME, organism-based. Conditions: in vivo.
Data set [13] can be described thus: Half life in mouse. It counts as ADME, organism-based. The conditions noted are these: in vivo.
The nature of data set [14]: Volume of distribution at steady state in mouse. It counts as ADME, organism-based. The conditions noted are these: in vivo, read-out: Vdss.
The nature of data set [15]: Half life in rat at 2 mg/kg, iv and 3 to 10 mg/kg, po. Format: ADME, organism-based. Conditions: in vivo.
The nature of data set [16]: Volume of distribution at steady state in rat at 2 mg/kg, iv and 3 to 10 mg/kg, po. It counts as ADME, organism-based. The conditions noted are these: in vivo, read-out: Vdss.
Data set [17] in a line: Clearance in dog at 1 mg/kg, iv and 1 mg/kg, po. Format: ADME, organism-based, Canis lupus familiaris. The conditions noted are these: in vivo.
Data set [18] can be described thus: Volume of distribution at steady state in dog at 1 mg/kg, iv and 1 mg/kg, po. Format: ADME, organism-based, Canis lupus familiaris. The conditions noted are these: in vivo, read-out: Vdss.
The nature of data set [19]: Oral bioavailability in rat. Format: ADME, organism-based. Conditions: in vivo.
Data set [20] in a line: Oral bioavailability in dog. It counts as ADME, organism-based, Canis lupus familiaris. The conditions noted are these: in vivo.
The species entered for data set [21] is Homo sapiens. The experiment in a line: Inhibition of aggrecanase activity in IL-1, OSM and plasminogen-stimulated human articular cartilage explant assessed as reduction in CTXII peptide release at 10 uM after 14 days.
The species named for data set [22] is Homo sapiens. The data set can be described thus: Inhibition of aggrecanase activity in IL-1, OSM and plasminogen-stimulated human articular cartilage explant assessed as reduction in CTXII peptide release at 10 uM after 21 days. The method in brief: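 Human cartilage stimulated with interleukin-1, oncostatin-M and plasminogen for 21 days, without or with 10 µM compound.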

The next data set relates to Cavia porcellus. The data set can be described thus: Inhibition of ADAMTS4 in sc dosed Dunkin hartley guinea pig spontaneous osteoarthritis model assessed as reduction in NITEGE release in medial cartilage at concentration equivalent to 4 to 7 fold human ADAMTS4 FRET IC50 administered for 7 days. Format: functional, organism-based. Summed up: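 Compound given for 7 days via subcutaneous mini-pump; articular cartilage then dissected from medial tibial plateau of hind knee joints and NITEGE neo-epitope levels measured in cartilage extracts versus vehicle-treated animals; significance P < 0.05.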

The target in the next data set is T3, Cytochrome P450 1A2 (Homo sapiens, UniProt P05177).
T3 sequence (P05177 whole entry): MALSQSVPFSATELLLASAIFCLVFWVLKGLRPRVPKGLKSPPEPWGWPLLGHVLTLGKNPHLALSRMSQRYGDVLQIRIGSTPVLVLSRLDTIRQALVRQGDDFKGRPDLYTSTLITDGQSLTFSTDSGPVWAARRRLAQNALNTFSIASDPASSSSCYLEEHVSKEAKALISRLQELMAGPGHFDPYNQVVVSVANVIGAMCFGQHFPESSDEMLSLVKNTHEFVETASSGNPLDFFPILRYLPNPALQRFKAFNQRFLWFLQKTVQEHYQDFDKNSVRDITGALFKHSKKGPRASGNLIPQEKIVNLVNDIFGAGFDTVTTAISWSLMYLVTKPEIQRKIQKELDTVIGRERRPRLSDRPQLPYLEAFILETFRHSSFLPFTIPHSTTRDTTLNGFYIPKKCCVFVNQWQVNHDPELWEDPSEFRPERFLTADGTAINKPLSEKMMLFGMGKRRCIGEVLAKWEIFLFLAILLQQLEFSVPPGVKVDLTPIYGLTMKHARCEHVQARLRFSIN
The experiment in a line: Inhibition of CYP1A2. It counts as ADME. The method in brief:
as §2

The target in another data set is Cytochrome P450 2C9 (Homo sapiens, UniProt P11712). The experiment in a line: Inhibition of CYP2C9. It counts as ADME. The method in brief:
as §2

Another data set concerns the target Cytochrome P450 2D6 (Homo sapiens, UniProt P10635). The experiment in a line: Inhibition of CYP2D6. It counts as ADME. Summed up: as §2
For another data set, the target named is Cytochrome P450 2C19 (Homo sapiens, UniProt P33261). The data set can be described thus: Inhibition of CYP2C19. Format: ADME. The method in brief: as §2
Chain of Cytochrome P450 2C19 (P33261 whole entry): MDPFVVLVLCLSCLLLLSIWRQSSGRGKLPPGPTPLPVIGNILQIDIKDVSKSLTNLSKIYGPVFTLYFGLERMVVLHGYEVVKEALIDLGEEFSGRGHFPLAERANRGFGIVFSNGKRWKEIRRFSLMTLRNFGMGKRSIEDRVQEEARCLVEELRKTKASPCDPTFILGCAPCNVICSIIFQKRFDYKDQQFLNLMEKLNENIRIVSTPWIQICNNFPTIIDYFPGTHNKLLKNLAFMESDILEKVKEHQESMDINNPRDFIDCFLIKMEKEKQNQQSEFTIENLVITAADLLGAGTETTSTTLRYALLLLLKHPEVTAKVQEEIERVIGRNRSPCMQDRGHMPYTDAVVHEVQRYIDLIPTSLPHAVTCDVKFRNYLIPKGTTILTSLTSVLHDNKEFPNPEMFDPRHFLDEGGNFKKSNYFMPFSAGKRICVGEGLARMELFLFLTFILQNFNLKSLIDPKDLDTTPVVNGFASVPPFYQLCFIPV
Data set [23] concerns the target Voltage-gated inwardly rectifying potassium channel KCNH2 (Homo sapiens, UniProt Q12809).

Chain of Cytochrome P450 3A4 (P08684 whole entry, canonical isoform): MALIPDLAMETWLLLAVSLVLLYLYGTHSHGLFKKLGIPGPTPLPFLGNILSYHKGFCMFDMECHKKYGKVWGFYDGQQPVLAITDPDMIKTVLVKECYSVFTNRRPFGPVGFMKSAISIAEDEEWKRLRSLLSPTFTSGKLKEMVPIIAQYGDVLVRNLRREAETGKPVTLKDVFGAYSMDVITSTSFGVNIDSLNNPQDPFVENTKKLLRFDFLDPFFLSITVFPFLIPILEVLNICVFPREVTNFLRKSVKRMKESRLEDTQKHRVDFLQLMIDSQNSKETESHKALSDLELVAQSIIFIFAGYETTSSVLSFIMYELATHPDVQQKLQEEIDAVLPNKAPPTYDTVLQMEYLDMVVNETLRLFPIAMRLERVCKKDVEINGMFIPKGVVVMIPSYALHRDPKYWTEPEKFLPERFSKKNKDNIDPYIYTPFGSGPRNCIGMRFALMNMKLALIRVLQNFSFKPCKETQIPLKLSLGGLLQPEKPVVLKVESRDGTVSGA
Chain of Cytochrome P450 2D6 (P10635 whole entry): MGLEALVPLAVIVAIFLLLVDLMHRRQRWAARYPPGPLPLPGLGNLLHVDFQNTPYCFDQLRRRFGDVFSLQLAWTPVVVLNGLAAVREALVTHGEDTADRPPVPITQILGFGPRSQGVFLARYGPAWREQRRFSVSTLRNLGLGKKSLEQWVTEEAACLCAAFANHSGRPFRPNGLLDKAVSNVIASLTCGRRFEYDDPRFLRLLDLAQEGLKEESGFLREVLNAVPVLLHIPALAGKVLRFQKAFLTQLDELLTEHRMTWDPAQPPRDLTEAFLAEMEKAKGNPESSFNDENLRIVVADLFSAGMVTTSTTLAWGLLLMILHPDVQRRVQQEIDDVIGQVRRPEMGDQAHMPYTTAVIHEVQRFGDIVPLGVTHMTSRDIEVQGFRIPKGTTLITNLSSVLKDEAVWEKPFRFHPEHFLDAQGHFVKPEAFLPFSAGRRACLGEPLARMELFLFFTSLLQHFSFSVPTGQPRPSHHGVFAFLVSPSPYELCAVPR
Chain of Voltage-gated inwardly rectifying potassium channel KCNH2 (Q12809 whole entry): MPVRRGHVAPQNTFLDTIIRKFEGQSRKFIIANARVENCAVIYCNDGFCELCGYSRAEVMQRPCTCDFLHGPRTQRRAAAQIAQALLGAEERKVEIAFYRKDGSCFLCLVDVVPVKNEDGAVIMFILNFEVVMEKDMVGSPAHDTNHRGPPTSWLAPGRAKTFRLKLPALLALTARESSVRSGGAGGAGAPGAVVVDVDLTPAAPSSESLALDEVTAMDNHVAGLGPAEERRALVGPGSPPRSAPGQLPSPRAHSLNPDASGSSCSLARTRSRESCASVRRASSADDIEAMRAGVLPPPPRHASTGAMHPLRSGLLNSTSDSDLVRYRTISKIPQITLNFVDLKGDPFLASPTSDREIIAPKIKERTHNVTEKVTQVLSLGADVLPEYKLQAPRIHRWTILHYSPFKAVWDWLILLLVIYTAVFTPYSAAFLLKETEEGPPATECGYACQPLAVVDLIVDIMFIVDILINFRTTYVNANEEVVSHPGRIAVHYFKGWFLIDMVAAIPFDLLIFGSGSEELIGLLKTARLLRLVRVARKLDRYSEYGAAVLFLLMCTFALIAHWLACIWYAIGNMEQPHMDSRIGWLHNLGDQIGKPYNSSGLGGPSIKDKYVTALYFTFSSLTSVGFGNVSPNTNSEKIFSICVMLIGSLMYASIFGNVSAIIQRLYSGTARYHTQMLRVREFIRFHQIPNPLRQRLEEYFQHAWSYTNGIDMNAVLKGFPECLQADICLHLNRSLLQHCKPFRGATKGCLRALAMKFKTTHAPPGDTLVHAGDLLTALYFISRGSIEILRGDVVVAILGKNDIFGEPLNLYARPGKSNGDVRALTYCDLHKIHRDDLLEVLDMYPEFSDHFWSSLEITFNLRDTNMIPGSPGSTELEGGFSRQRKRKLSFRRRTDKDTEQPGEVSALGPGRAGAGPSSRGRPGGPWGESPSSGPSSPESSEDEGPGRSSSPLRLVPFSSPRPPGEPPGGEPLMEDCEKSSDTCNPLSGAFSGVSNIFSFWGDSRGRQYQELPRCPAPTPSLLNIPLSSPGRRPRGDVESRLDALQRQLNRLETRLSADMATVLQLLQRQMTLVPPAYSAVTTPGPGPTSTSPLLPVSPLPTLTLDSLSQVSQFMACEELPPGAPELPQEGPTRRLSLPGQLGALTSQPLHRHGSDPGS
Chain of Cytochrome P450 2C9 (P11712 whole entry): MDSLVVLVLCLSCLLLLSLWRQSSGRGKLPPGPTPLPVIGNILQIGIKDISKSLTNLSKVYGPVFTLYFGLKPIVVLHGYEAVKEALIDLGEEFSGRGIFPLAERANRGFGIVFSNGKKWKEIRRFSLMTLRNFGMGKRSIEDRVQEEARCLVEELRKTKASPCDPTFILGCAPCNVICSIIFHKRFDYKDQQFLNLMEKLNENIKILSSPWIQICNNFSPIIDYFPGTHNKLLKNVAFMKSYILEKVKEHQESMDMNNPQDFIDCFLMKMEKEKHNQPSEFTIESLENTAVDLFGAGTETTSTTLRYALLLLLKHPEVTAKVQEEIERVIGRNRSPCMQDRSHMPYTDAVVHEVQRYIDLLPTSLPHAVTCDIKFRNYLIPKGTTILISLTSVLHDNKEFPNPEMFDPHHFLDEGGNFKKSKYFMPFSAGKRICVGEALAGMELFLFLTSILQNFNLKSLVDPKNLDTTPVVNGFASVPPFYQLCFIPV

As to `O=CN(O)C1(CS(=O)(=O)N2CCN(c3ccc(F)cc3)CC2)CCC1`, the figures for the pIC50 (in data set [1]; against Cytochrome P450 3A4) were 7.04 and 5.72, respectively. For the same compound, the inhibition (usually the share of the control response that was lost under treatment) on Collagenase 3 was found to be 81%.

For the compound `Cc1noc(C)c1CCC1CCN(S(=O)(=O)C[C@](C)(C[C@H](C)c2ncc(F)cn2)N(O)C=O)CC1`, the pIC50 (as a rule, −log10 of the IC50, conventionally taken in molar units) was 7.64 in data set [2] and 4.19 in data set [23]. Besides, the “inhibition (INH)” value against Cytochrome P450 3A4, on Cytochrome P450 1A2, against Cytochrome P450 2C9, against Cytochrome P450 2D6 and at Cytochrome P450 2C19 was “Not Active” each time. In addition, the microsomal CLint (in general, the capacity of the preparation to metabolise the compound, expressed as a volume cleared per time) in data set [3] was 29.4 µL/min/mg. In [4], the logD (usually lipophilicity at a set pH, counting ionised and neutral species) came to 1.6. Besides, in data set [5], the solubility thermodynamic at 24 h was determined as 150 µM (≈ 76.7 µg/mL). In addition, the fraction unbound (in general, free concentration divided by total concentration) came out at 0.11 in data set [6], 0.22 in [7] and 0.25 in [8]. Further, the hepatocyte CLint (commonly a measure of how fast metabolising enzymes remove a compound, apart from limits set by blood flow) in data set [9] was below 2 µL/min/1e6 cells. Also, in data set [10], the Papp A→B (in general, the apparent permeability from the apical to the basolateral side of a cell layer) at 10 µM turned out to be 5.3 ×10⁻⁶ cm/s. Also, the Papp B→A (in general, the apparent permeability from the basolateral to the apical side of a cell layer) at 10 µM in [11] amounted to 10.9 ×10⁻⁶ cm/s. The values for the clearance in data set [12] and in data set [17] were 16.8 mL/min/kg and 20.7 mL/min/kg, respectively. The half-life (in general, the time needed for the level to fall by half in the phase considered) is 5.4 h in [13] and 11 h in [15]. For the same compound, the results for the Vd in data set [14], in [16] and in data set [18] were 7.2 L/kg, 7.4 L/kg and 9.2 L/kg, respectively. Moreover, the bioavailability (in general, the share of a dose that reaches the circulation, judged against a reference dose that is usually intravenous) stood at 1% in data set [19] and 20% in data set [20]. The inhibition result in the data set filed under Homo sapiens [21], in the data set listed under Homo sapiens [22] and with Cavia porcellus was “Active” each time.

Regarding `O=CN(O)C1(CS(=O)(=O)N2CCN(c3ccc(F)cc3)CC2)CCOCC1`, the pIC50 is 7.68 in data set [1] and below 5.00 at Cytochrome P450 3A4. The inhibition on Collagenase 3 stood at 97%.
